Screening results deposited in PubChem BioAssay by Johns Hopkins Ion Channel Center.
KCNK9 block: inhibitors of human KCNK9 two-pore domain potassium channel; Q9NPC2; HEK293 KCNK9, FluxOR thallium flux fluorescence; hits give low values; B-score at 10 µM; 1.2% of 310,000 active;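 active = ratio B-score over 3 SD below the library mean, with starting fluorescence within 5 SD of its mean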;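 note: negative B-score means less thallium flux so channel inhibition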
KCNQ1 pot: potentiates or activates the human KCNQ1 potassium channel; P51787; B-score at 10 µM; 0.35% of 310,000 active; AID 2648; CHO-K1 KCNQ1, thallium flux FluxOR fluorescence; hits give high values;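 active = fluorescence ratio B-score, a plate-corrected score, at least three library SD, with initial intensity B-score within 5 SD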
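System: CHO-K1 cells stably expressing KCNQ1 / Medium: assay buffer for compound exposure, DMSO matched across wells / Reagent: thallium- and potassium-containing depolarizing buffer / Compound: one concentration, matched DMSO / Incubation: 20 min compound pretreatment at room temperature / Measured by: kinetic FluxOR fluorescence, 10 s baseline plus 110 s post-stimulus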
KCNK3 inh: human KCNK3 channel inhibition, primary screen; O14649; CHO-KCNK3 thallium flux, FluxOR fluorescence; hits give low values; B-score at 10 µM; 0.84% of 340,000 active;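 active = B-score under library mean minus 4 SD, starting fluorescence ratio at most library mean plus 5 SD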;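 note: more negative B-score means stronger inhibition of thallium flux through KCNK3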
hERG rescue: hERG (human) protection from proarrhythmic block; Q12809; CHO-hERG, FluxOR thallium flux, dofetilide IC70 present; activation (rescue from dofetilide block), less the hit threshold, % at 10 µM; 0.51% of 310,000 active;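 active = activation above the mean of controls blocked by dofetilide plus 5 SD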;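 note: thallium influx through hERG after potassium depolarization seen as dye fluorescence rise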
KCNQ1 inh: human KCNQ1 channel inhibition. P51787. CHO-K1 KCNQ1, FluxOR thallium flux fluorescence; hits give high values. B-score at 10 µM. 1.3% of 310,000 active;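 active = compounds whose thallium flux B-score, printed positive for inhibition, exceeds three library SD while starting fluorescence stays within three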;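 note: channel opened by potassium depolarization with thallium stimulus after 20 min compound exposure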
KCNQ1 block val: human KCNQ1 channel inhibition, validation assay. KCNQ1 cell line, FluxOR thallium flux fluorescence. 93% of 1,600 active. inhibition, % at 10 µM. shares compounds with KCNQ1 inh;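 active = primary screen active, with duplicate mean exceeding buffer control mean plus 3 SD of buffer wells, cut at about 28% in these data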
CHO KCNQ1 ctr: KCNQ1 inhibitor counter-screen hit in parental CHO cells. shares compounds with KCNQ1 inh. AID 588366. parental CHO-K1, FluxOR thallium flux fluorescence ratio; hits give low values; zero means no signal rise above baseline. 21% of 1,600 active. fluorescence ratio (Tl flux) at 10 µM;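 active = mean of duplicate thallium-flux fluorescence ratios in parental host cells more than 5 SD below the buffer control mean, cut at about 0.38 in these data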;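 note: ratio is peak minus minimum fluorescence divided by baseline fluorescence; actives read low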
KCNQ1 ephys val: blocks human KCNQ1 current in automated patch clamp; shares compounds with KCNQ1 inh; KCNQ1-CHO cells; calls only at 10 µM; 20% of 490 active; AID 624120;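 active = KCNQ1 current drop exceeding 3 SD of negative control wells, seen in both duplicate runs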;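 note: steady state current during a 2 s step from -80 to +40 mV; negative values mean current inhibition and positive values mean potentiation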
KCNQ2 inh: KCNQ1 inhibitor that also blocks rat KCNQ2 channel; KCNQ2 cells, FluxOR thallium flux fluorescence; shares compounds with KCNQ1 inh; inhibition, % at 10 µM; 71% of 1,600 active;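 active = mean percent inhibition of the KCNQ2 thallium signal more than 5 SD above the buffer-only control wells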;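 note: KCNQ2 expressed in CHO cells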
KCNQ1-KCNE1 inh: human KCNQ1/KCNE1 inhibition in KCNQ1 specificity screen. shares compounds with KCNQ1 inh. KCNQ1/KCNE1 cells, FluxOR thallium flux fluorescence. inhibition, % at 10 µM. 77% of 1,600 active;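 active = mean percent inhibition of duplicate wells above the buffer-only control mean plus 3 SD of those controls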
KCNK9 inh conf: human KCNK9 inhibitor confirmation | shares compounds with KCNK9 block | HEK293 KCNK9 cells, FluxOR thallium flux fluorescence | inhibition, % at 10 µM | 43% of 4,900 active;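 active = thallium signal inhibited by more than 5 SD of the compound-free buffer control wells, on both duplicate plates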
Kir2-1 spec: mouse Kir2.1 off-target activity of KCNK9 modulators. Kir2.1 cells, FluxOR thallium flux fluorescence. shares compounds with KCNK9 block. 4% of 4,900 active. inhibition, % at 10 µM;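 active = thallium signal drop more than 5 SD beyond the mean of the no-compound control wells, seen in both duplicate plates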;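 note: signal is fluorescence rise after thallium addition divided by baseline fluorescence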
HEK293 Tl ctr: non-induced cell nonspecific activity of KCNK9 modulators; inhibition, % at 10 µM; non-induced KCNK9-HEK293, FluxOR thallium flux; shares compounds with KCNK9 block; 40% of 4,900 active;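 active = thallium signal drop beyond 5 SD of the untreated control mean, on both duplicate plates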
KCNK3 inh conf: confirmation of human KCNK3 two-pore domain potassium channel inhibitors; shares compounds with KCNK3 inh; ratio percent of control, % at 10 µM; CHO-KCNK3 thallium flux, FluxOR fluorescence; 0% buffer, 100% carvedilol maximal block; 99% of 2,400 active;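 active = ratio percent of control, averaged over triplicates, above buffer control mean plus 5 SD, cut at about 64% in these data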;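 note: ratio is the fluorescence rise from min to max over baseline after thallium stimulus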
KCNK3 uninduced: counter-screen for KCNK3 inhibitors: effect in non-induced cells | shares compounds with KCNK3 inh | 40% of 2,400 active | AID 651747 | thallium flux ratio (lower = more inhibition) at 10 µM | non-induced KCNK3 parental cells, FluxOR thallium flux; hits give low values;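 active = thallium flux ratio, averaged over three wells, more than 5 SD below the buffer control mean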;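 note: host cells are CHO cells without KCNK3 induction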
Large screens that a line does not name were inactive (follow-up assays come after a bar, where shown). Compounds with a hit are over-represented: about 3.1% of the library has one in this group of screens.

CCC(Oc1ccccc1)C(=O)Nc1ccccc1N1CCCCC1 (configuration not stated)	KCNK9 block -14.6, KCNQ1 inh 6 | KCNQ1 block val 121.0 | CHO KCNQ1 ctr inactive | KCNQ1 ephys val inactive | KCNQ2 inh 99.0% | KCNQ1-KCNE1 inh 143.0% | KCNK9 inh conf 50.0% | Kir2-1 spec inactive | HEK293 Tl ctr 41.0%
O=C(Nc1cc(Sc2ccccn2)cc([N+](=O)[O-])c1)c1cccc(Cl)c1	KCNK9 block -10, KCNQ1 inh 7 | KCNK9 inh conf 41% | Kir2-1 spec inactive | HEK293 Tl ctr 40%
CC(=O)Oc1cccc(NC(=O)c2cccc(C(=O)Nc3cccc(OC(C)=O)c3)c2)c1	none
COc1ccc(N(CC(=O)NCc2ccc3c(c2)OCO3)C(=O)c2csnn2)cc1	none
CCn1cc(S(=O)(=O)N2CCN(c3ccc(Cl)cc3)CC2)cn1	none
O=C1C(Cl)=C(Nc2ccccc2)C(=O)c2ccccc21	none
CCc1ccc(N/C(SCc2ccccc2C)=C(/C#N)C(=O)NCc2ccco2)cc1	none
CC1CCN(C(=O)COc2ccc(S(=O)(=O)N3CCOCC3)cc2)CC1	none
CCOC(=O)c1cc(-c2ccccc2)sc1NC(=O)CSc1nnnn1C	KCNK9 block -9.6, KCNK3 inh -11 | KCNK9 inh conf 54% | Kir2-1 spec inactive | HEK293 Tl ctr 32% | KCNK3 inh conf 104 | KCNK3 uninduced inactive
O=C(CC1SC(=Nc2ccccc2)N(CCCO)C1=O)Nc1ccc(Cl)cc1 (configuration not stated)	KCNQ1 inh 9 | KCNQ1 block val 72.0 | CHO KCNQ1 ctr inactive | KCNQ2 inh 78.0% | KCNQ1-KCNE1 inh 110.0% | KCNK9 inh conf inactive | Kir2-1 spec inactive | HEK293 Tl ctr inactive
COc1ccc(OC)c(Cc2nnc(CCC(=O)NC3C4CC5CC(C4)CC3C5)o2)c1 (configuration not stated)	none
CCn1c2ccc(F)cc2c2nnc(SCCN3CCCCC3)nc21	none
CCOC(=O)c1n[nH]n2c1nc(=O)c1ccccc12	none
CCC1CN(C(=O)N2CCC(C(=O)NCc3ccco3)CC2)c2cc(C)ccc2O1 (configuration not stated)	none
CCN(CC)C(=O)Oc1ccc2oc(=O)cc(-c3cc4cccc(OC)c4o3)c2c1	KCNK9 block -18, KCNK3 inh -10 | KCNK9 inh conf 80% | Kir2-1 spec inactive | HEK293 Tl ctr 34% | KCNK3 inh conf 104 | KCNK3 uninduced inactive
O=C(CC(c1ccc(F)cc1)c1ccco1)Nc1nccs1 (configuration not stated)	KCNK9 block -8.1, KCNK3 inh -11 | KCNK9 inh conf 32% | Kir2-1 spec inactive | HEK293 Tl ctr 34% | KCNK3 inh conf 110 | KCNK3 uninduced 0.16
COc1ccc(OCc2cccc(C(=O)Nc3ccc(CN4CCCCC4)cc3)c2)cc1	none
O=S(=O)(CS(=O)(=O)c1ccccc1)c1ccccc1	none (no result: KCNK9 block, KCNQ1 pot, hERG rescue, KCNQ1 inh)
COc1ccccc1C(=O)N1CCN(C(=O)c2oc3ccc(C)cc3c2C)CC1	none
Cc1cccc(OCC(=O)NCC(=O)N/N=C/c2c(C)[nH]c3ccccc23)c1	none
O=C(NCc1ccc2c(c1)OCO2)C1CCCN1C(=O)Nc1cccc(F)c1 (configuration not stated)	none
O=C(NCc1ccco1)N1c2ccccc2Sc2ccccc21	none | KCNK9 inh conf inactive | Kir2-1 spec inactive | HEK293 Tl ctr inactive
O=CN1CCCN(Cc2nc(-c3cccc(Cl)c3)no2)CC1	none
Cc1ccsc1/C=N/NC(=O)c1cccs1	none
CNC(=O)CSCc1cnn(-c2ccccc2)c1-n1cccc1	none
Cc1cc(-c2nnc(SCC(=O)Nc3cccc(F)c3)n2N)n[nH]1	none
CCCOc1ccc(C(=O)NCCC(=O)NCCCC(=O)O)cc1	none
COc1cccc(C(=O)NCC(C)(C)SCc2ccc(F)cc2)c1	none | KCNK9 inh conf inactive | Kir2-1 spec inactive | HEK293 Tl ctr inactive
COC(=O)c1c(NC(=O)CSc2nnc(C)c(=O)[nH]2)sc(C)c1C	none
Cc1ccc(CN2CCN(/N=C/c3ccc(C)s3)CC2)c(C)c1	none | KCNK9 inh conf inactive | Kir2-1 spec inactive | HEK293 Tl ctr inactive
Cc1nc(N2CCN(Cc3ccc4c(c3)OCO4)CC2)c2cc(-c3ccccc3)sc2n1	KCNK3 inh -10, KCNQ1 inh 7 | KCNQ1 block val 118 | CHO KCNQ1 ctr inactive | KCNQ1 ephys val inactive | KCNQ2 inh 111% | KCNQ1-KCNE1 inh 130% | KCNK3 inh conf 95 | KCNK3 uninduced inactive
Cc1ccccc1NC(=O)c1sc2nc3c(c(-c4ccco4)c2c1N)CCC3	KCNK9 block -8.1 | KCNK9 inh conf 30% | Kir2-1 spec inactive | HEK293 Tl ctr 26%
Cc1sc2ncnc(N3CCN(S(=O)(=O)c4ccc(C(C)(C)C)cc4)CC3)c2c1C	none (no result: KCNK9 block, KCNQ1 pot, hERG rescue, KCNQ1 inh)
Cc1ccccc1-n1c(SCC(=O)c2cc(C)n(C)c2C)nnc1-c1ccncc1	none
CCc1cc(=S)n2c([nH]c3ccccc32)c1C#N	KCNK3 inh -9.3, KCNQ1 inh 11 | KCNQ1 block val 102 | CHO KCNQ1 ctr inactive | KCNQ1 ephys val inactive | KCNQ2 inh 112% | KCNQ1-KCNE1 inh 82% | KCNK3 inh conf 137 | KCNK3 uninduced 0.057
c1ccc(-c2nc(N3CCNCC3)nc3ccccc23)cc1	none
Cc1ccc(NC(=S)NCc2ccc3c(c2)OCO3)cc1	none
